This is a sample that favours compounds with a hit; in the whole collection about 2% have one here.
ASAP1 inh – ASAP1 ArfGAP inhibition. Q9ULH1. ASAP1-stimulated ARF1 GTP hydrolysis, GDP FP detection. inhibition, % at 16.5 µM. 360,000 tested, 0.19% active; in the data active = inhibition above about 25%;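 note: 0% = vehicle with enzyme and substrate and 100% = no enzyme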
MBD2 inh – MBD2-methylated oligo binding inhibition; Q9UBB5; TR-FRET, MBD2 binding to methylated oligonucleotide; inhibition, % at 4.4 µM; 370,000 tested, 0.31% active; AID 686964; in the data active = inhibition above about 13%
UHRF1 binding – UHRF1 methyl-DNA binding inhibition. UHRF1 binding to methylated oligo, TR-FRET. inhibition, % at 4.4 µM. 370,000 tested, 0.75% active; in the data active = inhibition above about 21%;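 note: UHRF1 SRA domain binding a hemimethylated CpG hairpin DNA probe; 0% = median of test compound wells and 100% = reference inhibitor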
TDP2 inh – TDP2 (human) inhibition, absorbance primary screen | inhibition, % at 12.8 µM | O95551 | recombinant TDP2, T5PNP hydrolysis, p-nitrophenol absorbance 415 nm | 370,000 tested, 0.34% active | AID 720702;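 active = inhibition above the mean of all tested compounds plus 3 SD, set per campaign, cut at about 25% in these data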;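 note: 0% = DMSO with enzyme and 100% = buffer with substrate but no TDP2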
Target sequence (O95551 whole entry, looked up): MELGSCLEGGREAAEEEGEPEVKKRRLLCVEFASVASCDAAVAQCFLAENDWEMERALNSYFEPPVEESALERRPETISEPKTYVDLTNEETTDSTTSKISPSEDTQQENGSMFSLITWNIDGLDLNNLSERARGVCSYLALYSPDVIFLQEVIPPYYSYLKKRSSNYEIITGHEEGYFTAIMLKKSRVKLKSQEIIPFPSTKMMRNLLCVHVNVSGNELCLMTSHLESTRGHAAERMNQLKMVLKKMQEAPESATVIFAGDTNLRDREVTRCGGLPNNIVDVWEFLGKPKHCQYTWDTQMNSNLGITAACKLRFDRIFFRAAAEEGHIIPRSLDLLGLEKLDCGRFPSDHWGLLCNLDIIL
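System – recombinant human TDP2 · Amount – 120 nM TDP2 per well · Buffer or medium – Mg2+-containing Tris-HCl buffer, pH 7.5 · Reagent – T5PNP substrate, 5 mM · Dosing – 12.8 µM single point, 1% DMSO · Incubation – 2 h at 37 °C · Measured by – epi absorbance · Read-out basis – percent inhibition · Benchmarks – high control without enzyme, low control DMSO plus TDP2 · Repeats – singlicate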
LEDGF integ inh – blocks HIV-1 LEDGF/p75-dependent DNA integration; TR-FRET IN-LEDGF/p75 DNA integration, Eu/Cy5; inhibition, % at 3.7 µM; AID 743269; 370,000 tested, 0.64% active;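 active = inhibition above the screen-wide mean plus 3 SD, cut at about 13% in these data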;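 note: signal is the Cy5 over europium emission ratio at 671 and 618 nm; 0% = plate median of compound wells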
ARFGAP1 inh – inhibitors of rat ARFGAP1; inhibition, % at 16.5 µM; AID 651572; Arfgap1-stimulated ARF1 GTP hydrolysis, GDP FP detection; Q62848; 360,000 tested, 0.26% active;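 active = inhibition above a per-plate limit, mean inhibition of low control wells plus 3 SD, cut at about 25% in these data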;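 note: 0% = DMSO wells with enzyme and 100% = wells lacking Arfgap1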
Target sequence (Q62848 1-136 limits assumed): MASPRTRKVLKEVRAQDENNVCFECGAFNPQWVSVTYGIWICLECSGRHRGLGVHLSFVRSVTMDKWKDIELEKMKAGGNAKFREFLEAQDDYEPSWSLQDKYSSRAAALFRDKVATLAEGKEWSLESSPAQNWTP
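Repeats: one replicate per compound; assay system: rat Arfgap1 catalytic domain, aa 1-136; times: enzyme reaction 120 min at 25 °C after 20 min preincubation; detection: FP of antibody-bound GDP Alexa 633 tracer, ex 620/em 688 nm; benchmarks: high control wells lacking Arfgap1, low control full reaction with DMSO; reagent: human ARF1(Δ1-17)-GTP substrate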
IN multimer act – activates HIV-1 integrase multimerization in LEDGF counter-screen; shares compounds with LEDGF integ inh; TR-FRET HIV-1 integrase multimerization, biochemical; activation, % at 7.7 µM; 2,000 tested, 17% active; AID 1053131; in the data active = activation above about 8.9%
TRFRET interf – counter-screen for LEDGF/p75 integration inhibitors: TR-FRET optical interference. shares compounds with LEDGF integ inh. TR-FRET optical interference counterscreen, HIV-1 IN multimerization. inhibition, % at 7.7 µM. 2,000 tested, under 10 active. AID 1053135;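 active = inhibition above the mean over all tested compounds plus 3 SD, which no compound reached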;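 note: 0% = integrase with antibodies and DMSO and 100% = antibodies without integrase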
IN-LEDGF confirm – confirmation of HIV-1 LEDGF/p75-dependent integration inhibitors. inhibition, % at 3.7 µM. 2,000 tested, 36% active. shares compounds with LEDGF integ inh. TR-FRET LEDGF/p75-dependent HIV-1 integration, biochemical; in the data active = inhibition above about 14%
* = called active by the depositor; x = not tested or not shown.

SMILES	ASAP1 inh	MBD2 inh	UHRF1 binding	TDP2 inh	LEDGF integ inh	ARFGAP1 inh	IN multimer act	TRFRET interf	IN-LEDGF confirm
CN(C)C(=S)Nc1nc2ccccc2s1	-1.5	-1.9	-1.9	11.7	17.4*	-8.9	1.1	-5.6	9.0
CC(/C=N/NC(=O)Cc1cccn1C)=C\c1ccco1	-2.1	8.9	21.1*	4.3	37.2*	-0.4	0.9	-4.8	6.0
Cc1ccccc1C(=O)c1c[nH]c(C(=O)NCCc2ccccn2)c1	-4.6	3.8	0.6	8.2	22.2*	1.2	0.9	-4.3	-2.0
O=C(CSc1nc2ccccc2nc1N1CCCC1)N1CCN(c2cccc(C(F)(F)F)c2)CC1	x	-3.9	-1.7	-4.5	1.5	x	x	x	x
CC[C@H](CCCc1ccccc1OC)CCS(=O)(=O)N(C)C	x	3.9	-0.6	-1.1	-0.1	x	x	x	x
Cc1cc(C)c(NC(=O)COC(=O)c2ccc([N+](=O)[O-])s2)c(C)c1	0.1	-4.2	-2.2	-8.1	1.5	2.0	x	x	x
Fc1ccc(CNC(=S)Nc2cccc(Cl)c2)cc1	-6.6	-1.3	-3.8	-0.7	15.4*	-8.2	-0.8	4.2	-0.9
COc1ccc(C[C@](C)(N)C(=O)O)cc1OC	7.7	0.3	1.2	-6.0	-3.5	3.0	x	x	x
CCOC(=O)C1=C(C)N(c2ccc(C)cc2)C(=O)/C1=C\c1cccs1	-3.3	0.0	6.2	-12.1	58.3*	15.2	1.7	-8.8	7.1
Cc1ccc(CNc2oc(-c3cccs3)nc2C#N)cc1	2.8	-1.9	-2.3	-22.0	20.9*	-4.4	1.4	-7.2	1.6
Cc1nc2ccc(NC(=O)c3cc(Cl)ccc3F)cc2c(=O)[nH]1	x	1.3	-1.6	7.2	-0.8	x	x	x	x
C=C(C)CSc1nc2sc(C)c(C)c2c(=O)n1C	x	0.1	-0.7	1.5	-2.4	x	x	x	x
CC(C)(C)OC(=O)N1c2ccccc2[C@]2(N3CCCC3)C[C@H](C(=O)O)N(C(=O)OC(C)(C)C)[C@H]12	x	4.4	4.3	-8.3	-3.5	x	x	x	x
CCOc1cccc(=O)c2c(C)n(Cc3ccco3)c(C)c12	-0.8	0.3	1.9	-5.1	31.0*	9.3	1.0	-4.8	12.8
Cc1cccc(N=O)n1	3.0	-4.0	-2.8	-3.7	1.5	13.4	x	x	x
Nc1ccc(Nc2ccccc2)c(S(=O)(=O)O)c1	-12.3	2.1	19.5	-5.8	18.7*	5.8	10.5*	-52.8	10.7
CCOC(=O)C(C)Sc1ccc2nnc(-c3ccc(F)cc3)n2n1 (centres undefined)	-0.5	-1.6	-1.4	-4.2	15.3*	6.9	3.8	-18.9	2.6
CCOC(=O)CN1C(=O)S/C(=C/c2ccco2)C1=O	8.7	-3.4	-4.7	-3.5	-1.0	-6.1	x	x	x
N#Cc1nc(-c2ccc(F)cc2)oc1NCc1ccccc1	9.7	6.7	0.0	-1.4	14.9*	-1.7	-2.1	7.8	-1.7
S=C(NCc1ccco1)NCc1ccco1	-1.1	2.5	27.5*	5.7	34.0*	-4.2	5.7	-20.4	2.6
C=CCn1c(SCC(=O)c2ccc(O)c(O)c2)nnc1-c1cccnc1	-15.4	6.1	25.0*	-7.1	16.0*	5.7	45.4*	-161.0	59.9*
CCCC[C@H]1C2CC(OC(=O)Nc3ccc(C(F)(F)F)cc3)C(C2)[C@H]2CCCCN21 (some centres undefined)	x	4.1	0.8	2.4	0.2	x	x	x	x
O=C1c2ccccc2C(=O)c2c1cccc2N1CCCC1	0.3	-4.4	11.9	12.9	30.0*	-1.3	3.1	-11.0	2.4
CC1Cc2ccccc2N1C(=O)CSCC(=O)O (centres undefined)	-8.9	-0.3	-0.4	-2.0	15.9*	3.8	0.7	-3.6	-3.5
O=C(CC1CS(=O)(=O)CC1CC(=O)Oc1ccccc1F)Oc1ccccc1F (centres undefined)	0.8	-0.6	1.9	2.9	23.8*	2.7	1.9	-7.0	5.3
SMILES	ASAP1 inh	MBD2 inh	UHRF1 binding	TDP2 inh	LEDGF integ inh	ARFGAP1 inh	IN multimer act	TRFRET interf	IN-LEDGF confirm
O=C1CSc2ccccc2N1Cc1ccc(F)cc1	-4.4	-1.3	-2.9	-4.5	38.4*	5.8	1.5	-5.2	-5.4
Cc1ccn(CCC(=O)N2CCCC(N3CCN(c4ccccc4C)CC3)C2)n1 (centres undefined)	-10.8	3.7	-0.6	2.9	57.7*	-2.3	-0.9	4.4	0.3
Cc1ccc2c(c1)c1c3n2CCN(C(=O)CN2CCN(C)CC2)C3CCC1 (centres undefined)	0.6	2.2	-1.7	0.1	-0.1	5.3	x	x	x
COc1ccc(NC(=O)CCCN2C(=O)/C(=C\c3ccco3)SC2=S)cc1	-9.9	-0.7	-3.9	0.2	2.4	8.1	x	x	x
CC(OC(=O)c1ccc2ccccc2n1)C(=O)Nc1ccc(N2CCOCC2)cc1 (centres undefined)	-7.8	3.7	-0.7	-8.2	14.9*	2.7	1.0	-4.8	-7.3
COC(=O)NN=C1CCC(c2ccccc2)CC1 (centres undefined)	6.1	-2.5	0.1	13.2	-1.0	-4.3	x	x	x
COC(=O)Nc1cc([N+](=O)[O-])ccc1OC	1.0	-3.1	-0.8	-4.6	-3.4	1.7	x	x	x
